Our source for the Ki, EC50 and Activity values is ChEMBL document CHEMBL1148504, “Substituent effects of N-(1,3-diphenyl-1H-pyrazol-5-yl)benzamides on positive allosteric modulation of the metabotropic glutamate-5 receptor in rat cortical astrocytes” (J Med Chem, 2006).

For experiment [1], the target named is T1, Metabotropic glutamate receptor 5 (Rattus norvegicus, UniProt P31424). In words: Displacement of [3H]methoxyPEPy from rat mGluR5 expressed in HEK293 cells. The format is cell-based. A digest of the protocol:
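Membranes from stable HEK cells expressing rat mGluR5a, resuspended in 50 mM Tris HCl/0.9% saline, pH 7.4. Final: 2 nM [3H]methoxyPEPy, 0.1 mg protein/mL, 0.13% DMSO, triplicate; 60 min at room temperature with shaking. Filtration onto GF/B filters, scintillation counting. Nonspecific binding with 5 µM MPEP. Ki derived from IC50 by nonlinear fit; mean ± SEM of three experiments.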
On the technique in general: In a radioligand displacement assay an active substance lowers the binding of a labelled ligand.

The target in experiment [2] is T1, Metabotropic glutamate receptor 5. Nature of the experiment: (§1) Activity at mGluR5 assessed as potentiation of glutamate-induced calcium flux in rat astrocytes. The experiment is classed as functional, cell-based. In short, it runs like this:
(§2)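 Cortical astrocytes from 2-4-day-old Sprague Dawley rats, grown 1 week in DMEM/10% FBS/2 mM glutamine/20 mM HEPES at 37 °C, 5% CO2, then plated on poly-D-lysine. Dye-loaded 1 h at 37 °C; HBSS with 20 mM HEPES, 2.5 mM probenecid, pH 7.4.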

Experiment [3] deals with Metabotropic glutamate receptor 5 (Rattus norvegicus) (UniProt P31424). The description is as §1. The format is functional, cell-based. In short, it runs like this:
as §2

For orientation: Ki means the equilibrium dissociation constant of an inhibitor or competing ligand from its target. A high value points to weaker binding. Usually EC50 stands for the concentration needed to bring the measured effect to its halfway point.

Structures are written as SMILES. The source made the active and inactive calls. No cut-off for these calls is given here. A value given as a limit tells only on which side of the number the result lay.

T1 sequence (P31424 whole entry): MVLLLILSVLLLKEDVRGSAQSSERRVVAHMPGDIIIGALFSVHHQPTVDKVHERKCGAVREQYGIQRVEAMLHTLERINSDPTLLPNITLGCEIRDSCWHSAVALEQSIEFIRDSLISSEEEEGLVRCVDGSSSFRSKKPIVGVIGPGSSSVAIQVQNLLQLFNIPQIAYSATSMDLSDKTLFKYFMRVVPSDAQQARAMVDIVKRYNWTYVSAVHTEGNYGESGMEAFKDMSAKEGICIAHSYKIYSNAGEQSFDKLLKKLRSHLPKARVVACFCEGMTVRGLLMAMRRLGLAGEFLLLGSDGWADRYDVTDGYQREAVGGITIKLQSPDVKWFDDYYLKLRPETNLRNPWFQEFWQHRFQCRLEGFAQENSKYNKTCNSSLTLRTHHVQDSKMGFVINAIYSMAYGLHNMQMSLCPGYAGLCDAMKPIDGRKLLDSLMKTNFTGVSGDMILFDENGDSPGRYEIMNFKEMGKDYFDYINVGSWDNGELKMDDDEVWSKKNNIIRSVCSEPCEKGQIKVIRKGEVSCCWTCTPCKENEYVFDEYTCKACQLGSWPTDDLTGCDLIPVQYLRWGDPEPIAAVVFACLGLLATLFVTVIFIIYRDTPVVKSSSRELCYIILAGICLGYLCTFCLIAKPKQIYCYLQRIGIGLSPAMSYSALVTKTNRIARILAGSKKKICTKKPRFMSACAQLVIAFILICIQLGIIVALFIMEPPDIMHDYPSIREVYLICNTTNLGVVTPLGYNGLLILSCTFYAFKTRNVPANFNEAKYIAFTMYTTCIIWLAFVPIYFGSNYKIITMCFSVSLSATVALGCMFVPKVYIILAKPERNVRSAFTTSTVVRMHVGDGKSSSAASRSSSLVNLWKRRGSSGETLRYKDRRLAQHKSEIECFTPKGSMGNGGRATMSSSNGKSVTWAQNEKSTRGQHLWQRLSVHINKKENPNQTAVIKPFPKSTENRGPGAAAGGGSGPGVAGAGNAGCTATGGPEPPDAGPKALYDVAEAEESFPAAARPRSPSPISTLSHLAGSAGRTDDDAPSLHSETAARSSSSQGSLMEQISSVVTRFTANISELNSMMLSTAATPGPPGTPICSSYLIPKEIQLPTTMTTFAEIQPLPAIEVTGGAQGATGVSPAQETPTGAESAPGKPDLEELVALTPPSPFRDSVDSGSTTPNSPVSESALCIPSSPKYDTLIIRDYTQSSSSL
Metabotropic glutamate receptor 5 (Rattus norvegicus), sequence (P31424 21-1203 limits assumed): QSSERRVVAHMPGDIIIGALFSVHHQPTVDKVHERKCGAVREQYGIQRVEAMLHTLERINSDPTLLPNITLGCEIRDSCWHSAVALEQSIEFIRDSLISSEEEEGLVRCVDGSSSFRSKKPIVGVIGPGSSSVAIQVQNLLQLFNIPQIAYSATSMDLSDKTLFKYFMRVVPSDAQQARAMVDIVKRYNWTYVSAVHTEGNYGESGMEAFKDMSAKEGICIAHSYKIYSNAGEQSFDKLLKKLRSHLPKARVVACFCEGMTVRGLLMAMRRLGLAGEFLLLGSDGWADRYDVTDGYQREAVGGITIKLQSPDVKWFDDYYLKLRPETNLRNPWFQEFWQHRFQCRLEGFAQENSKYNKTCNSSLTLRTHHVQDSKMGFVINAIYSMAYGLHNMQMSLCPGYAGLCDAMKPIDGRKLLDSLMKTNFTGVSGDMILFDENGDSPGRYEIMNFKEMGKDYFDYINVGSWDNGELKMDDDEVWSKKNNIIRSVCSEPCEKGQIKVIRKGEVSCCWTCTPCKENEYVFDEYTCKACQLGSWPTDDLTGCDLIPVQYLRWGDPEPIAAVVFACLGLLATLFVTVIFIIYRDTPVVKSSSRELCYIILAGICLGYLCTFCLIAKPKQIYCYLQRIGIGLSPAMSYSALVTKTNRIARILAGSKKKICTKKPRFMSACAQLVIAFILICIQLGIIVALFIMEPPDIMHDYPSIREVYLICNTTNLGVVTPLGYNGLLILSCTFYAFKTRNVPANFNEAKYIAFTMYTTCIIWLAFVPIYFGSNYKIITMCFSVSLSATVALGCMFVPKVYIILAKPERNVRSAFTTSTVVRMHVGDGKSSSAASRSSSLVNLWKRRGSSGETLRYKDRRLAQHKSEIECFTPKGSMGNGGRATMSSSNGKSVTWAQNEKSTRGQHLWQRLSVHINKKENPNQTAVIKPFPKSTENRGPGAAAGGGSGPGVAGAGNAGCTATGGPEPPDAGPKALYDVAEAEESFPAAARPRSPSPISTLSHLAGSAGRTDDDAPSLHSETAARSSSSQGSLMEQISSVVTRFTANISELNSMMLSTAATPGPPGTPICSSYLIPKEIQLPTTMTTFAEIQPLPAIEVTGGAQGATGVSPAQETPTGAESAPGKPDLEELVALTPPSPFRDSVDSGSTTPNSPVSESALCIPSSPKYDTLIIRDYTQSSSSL

Take `O=C(Nc1c(-c2ccccc2)cnn1-c1ccccc1)c1ccc([N+](=O)[O-])cc1`: the inhibitory constant (Ki) in experiment [1] is over 10000 nM. The EC50 in experiment [2] was over 10000 nM.

In turn, `O=C(Nc1cc(-c2ccccc2)nn1-c1ccccc1Cl)c1ccccc1` returned an inhibition constant (Ki) in experiment [1] of 500 nM. Further, the half-maximal effective concentration (EC50) in experiment [2] is 62 nM.

In the case of `O=C(Nc1cc(-c2ccccc2)nn1-c1ccccc1)c1ccc(OC(F)(F)F)cc1`, the affinity in experiment [1], expressed as Ki, was 265 nM. For the same compound, in experiment [2], the EC50 came out at 18 nM.

`O=C(Nc1cn(-c2ccccc2)nc1-c1ccccc1)c1ccccc1`: in experiment [1], the inhibitory constant (Ki) is over 10000 nM. Besides, in experiment [2], the concentration for a half-maximal effect (EC50) was over 10000 nM.

As for `O=C(Nc1cc(-c2ccccc2)nn1-c1ccccc1Br)c1ccccc1`, in experiment [1], affinity was put at a Ki of 2600 nM. Besides, the EC50 in experiment [2] was 200 nM.

`O=C(Nc1cc(-c2ccccc2)nn1-c1ccccc1Br)c1ccc([N+](=O)[O-])cc1`: the inhibition constant Ki in experiment [1] is 120 nM. The EC50 in experiment [2] turned out to be 61 nM.

In turn, `O=C(Nc1cc(-c2ccccc2)nn1-c1ccccc1)c1ccc(Cl)c(Cl)c1` had a Ki in experiment [1] of 160 nM. In addition, the EC50 in experiment [2] amounted to 13 nM.

As to `N#Cc1ccc(C(=O)Nc2cc(-c3ccccc3)nn2-c2ccccc2)cc1`, in experiment [1], the Ki was 1560 nM. Moreover, in experiment [2], the half-maximal effective concentration (EC50) is 75 nM.

For the compound `Cc1ccc(C(=O)Nc2cc(-c3ccccc3)nn2-c2ccccc2)cc1`, affinity in experiment [1] was put at a Ki of 780 nM. Moreover, the EC50 in experiment [2] came to 64 nM.

`O=C(Nc1cc(-c2ccccc2)nn1-c1ccccc1)c1ccccc1[N+](=O)[O-]`: the inhibition constant (Ki) in experiment [1] was over 10000 nM. In experiment [2], the EC50 was over 10000 nM.

Take `N#Cc1cccc(C(=O)Nc2cn(-c3ccccc3)nc2-c2ccccc2)c1`: the inhibition constant (Ki) in experiment [1] was over 10000 nM. Further, in experiment [2], the 50% effective concentration (EC50) was over 10000 nM.

With `Cc1ccc(C(=O)Nc2cc(-c3ccccc3)nn2-c2ccccc2)cn1`, affinity in experiment [1] was put at a Ki of 3480 nM. Also, in experiment [2], the EC50 was determined as 280 nM.

Take `O=C(Nc1cn(-c2ccccc2)nc1-c1ccccc1)c1ccc([N+](=O)[O-])cc1`: in experiment [1], the Ki was over 10000 nM. The concentration giving a half-maximal response (EC50) in experiment [2] is over 10000 nM.

With `N#Cc1cccc(C(=O)Nc2c(-c3ccccc3)nc3ccccn23)c1`, the inhibition constant Ki in experiment [1] came out at 1990 nM. In addition, in experiment [3] (filed as antagonist), the Activity result was “Antagonist”.

In experiment [1], `O=C(Nc1cc(-c2ccccc2)nn1-c1cccc(Br)c1)c1ccccc1` showed an inhibitory constant (Ki) of over 10000 nM. Further, in experiment [2], the half-maximal effective concentration (EC50) was determined as 400 nM.

The compound `O=C(Nc1cc(-c2ccccc2)nn1-c1ccccc1F)c1ccc([N+](=O)[O-])cc1` came in with a Ki in experiment [1] of 160 nM. Further, in experiment [2], the EC50 stood at 9.6 nM.

As to `O=C(Nc1cc(-c2ccccc2)nn1-c1ccccn1)c1ccccc1`, the Ki in experiment [1] is over 10000 nM. For the same compound, in experiment [3], the outcome was inactive.

`NC(=O)c1ccc(C(=O)Nc2cc(-c3ccccc3)nn2-c2ccccc2)cc1`: in experiment [1], the inhibition constant (Ki) was over 10000 nM. Moreover, the outcome in experiment [3] was inactive.

As to `O=C(Nc1cc(-c2ccccc2)nn1-c1ccccc1)c1cccc([N+](=O)[O-])c1`, in experiment [1], the affinity, expressed as Ki, was 2220 nM. Moreover, in experiment [2], the EC50 was 39 nM.

In experiment [1], `O=C(Nc1cc(-c2ccccc2)nn1-c1ccccc1)C1CCCCC1` came in with a Ki of 10100 nM. The EC50 in experiment [2] was over 10000 nM.

In experiment [1], `COc1ccc(C(=O)Nc2cc(-c3ccccc3)nn2-c2ccccc2)cc1OC` showed an inhibitory constant (Ki) of over 10000 nM. Moreover, in experiment [2], the EC50 was determined as 3530 nM.

In experiment [1], `N#Cc1ccc(C(=O)N(C(=O)c2ccc(C#N)cc2)c2cc(-c3ccccc3)nn2-c2ccccc2)cc1` gave an inhibition constant (Ki) of 3050 nM. The concentration giving a half-maximal response (EC50) in experiment [2] was found to be 340 nM.

`N#Cc1cccc(C(=O)Nc2cc(-c3ccccc3)nn2-c2ccccc2Br)c1` displayed an inhibition constant (Ki) in experiment [1] of 230 nM. The EC50 in experiment [2] stood at 50 nM.

Compound `O=C(CC1CCCC1)Nc1cc(-c2ccccc2)nn1-c1ccccc1` had a Ki in experiment [1] of over 10000 nM. For the same compound, the half-maximal effective concentration (EC50) in experiment [2] was found to be 350 nM.

As to `c1ccc(-c2cn(-c3cc(-c4ccccc4)nn3-c3ccccc3)nn2)cc1`, the Ki in experiment [1] was 5880 nM. In experiment [2], the EC50 was determined as 2600 nM.

`O=C(Nc1cc(-c2ccccc2)nn1-c1ccccc1F)c1ccccc1` had an inhibition constant (Ki) in experiment [1] of 2700 nM. Besides, the EC50 in experiment [2] came out at 104 nM.

Take `COc1cccc(C(=O)Nc2cc(-c3ccccc3)nn2-c2ccccc2)c1`: in experiment [1], the affinity corresponds to a Ki of 1290 nM. Further, in experiment [2], the EC50 turned out to be 102 nM.

`Cc1ccc(C(=O)Nc2cc(-c3ccccc3)nn2-c2ccccc2)cc1C` showed an inhibitory constant (Ki) in experiment [1] of 430 nM. In addition, the EC50 in experiment [2] stood at 20 nM.

With `O=C(Nc1cc(-c2ccccc2)nn1-c1ccccc1)c1ccccc1`, the Ki in experiment [1] was found to be 4180 nM. Besides, the EC50 in experiment [2] turned out to be 203 nM.

`O=C(Nc1c(-c2ccccc2)nc2ccccn12)c1ccccc1` gave a Ki in experiment [1] of 3920 nM. For the same compound, in experiment [3] (filed as antagonist), the Activity entry was “Antagonist”.

`O=C(Nc1cc(-c2ccccc2Cl)nn1-c1ccccc1)c1ccccc1`: the Ki in experiment [1] was over 10000 nM. In addition, the 50% effective concentration (EC50) in experiment [2] was found to be 2290 nM.

In turn, `O=C(Nc1cc(-c2ccccc2)nn1-c1ccccc1Cl)c1ccc([N+](=O)[O-])cc1` yielded a Ki in experiment [1] of 110 nM. Also, in experiment [2], the half-maximal effective concentration (EC50) is 40 nM.

As to `COc1cc(OC)cc(C(=O)Nc2cc(-c3ccccc3)nn2-c2ccccc2)c1`, the inhibition constant Ki in experiment [1] was over 10000 nM. Further, the 50% effective concentration (EC50) in experiment [2] is 2040 nM.

Regarding `N#Cc1cccc(C(=O)Nc2c(-c3ccccc3)cnn2-c2ccccc2)c1`, in experiment [1], the affinity corresponds to a Ki of 1200 nM. Further, the Activity entry in experiment [3] (filed as antagonist) was “Antagonist”.

`O=C(Nc1cc(-c2ccccc2)nn1-c1ccccc1)c1ccc([N+](=O)[O-])cc1`: the Ki in experiment [1] came out at 250 nM. Moreover, the EC50 in experiment [2] was 10.7 nM.

In experiment [1], `O=C(O)c1ccc(C(=O)Nc2cc(-c3ccccc3)nn2-c2ccccc2)cc1` gave a Ki of over 10000 nM. In addition, in experiment [3], the result was inactive.

In experiment [1], `O=C(Nc1cc(-c2ccccc2)nn1-c1ccccc1)c1ccncc1` returned a Ki of over 10000 nM. Moreover, the EC50 in experiment [2] is 2500 nM.

Regarding `O=C(c1ccc(F)cc1)N1CCC[C@H](c2nc(-c3ccc(F)cc3)no2)C1`, the concentration for a half-maximal effect (EC50) in experiment [2] came to 170 nM.

In experiment [1], `O=C(Nc1cc(-c2ccccc2)nn1-c1ccccc1)C1CCCC1` returned a Ki of 11600 nM. For the same compound, in experiment [2], the EC50 is 3410 nM.

As to `O=C(Nc1c(-c2ccccc2)cnn1-c1ccccc1)c1ccccc1`, the affinity in experiment [1], expressed as Ki, was 1170 nM. Also, the Activity result in experiment [3] (filed as antagonist) was “Antagonist”.

Regarding `COc1cccc(-n2nc(-c3ccccc3)cc2NC(=O)c2ccccc2)c1`, in experiment [1], the inhibition constant Ki is 2100 nM. Besides, the EC50 in experiment [2] worked out at 570 nM.

In experiment [1], `O=C(Nc1cc(-c2ccccc2)nn1-c1ccccc1)c1cccc(C(F)(F)F)c1` returned an inhibition constant (Ki) of 1650 nM. The half-maximal effective concentration (EC50) in experiment [2] worked out at 228 nM.

Regarding `O=C(Nc1cc(-c2ccccc2)nn1-c1ccccc1)c1cc([N+](=O)[O-])cc([N+](=O)[O-])c1`, in experiment [2], the EC50 amounted to 65 nM.

`N#Cc1ccc(C(=O)/N=c2\cc(-c3ccccc3)n(C(=O)c3ccc(C#N)cc3)n2-c2ccccc2)cc1` returned an inhibition constant (Ki) in experiment [1] of 5230 nM. The half-maximal effective concentration (EC50) in experiment [2] stood at 43 nM.

Turning to `O=C(Nc1cc(-c2ccccc2)nn1-c1ccccc1)C1=CCCCC1`, affinity in experiment [1] was put at a Ki of 4470 nM. For the same compound, the EC50 in experiment [2] was determined as 3300 nM.

`O=C(Nc1cc(-c2ccccc2)nn1-c1ccccc1)c1ccc(C(F)(F)F)cc1` yielded an inhibition constant (Ki) in experiment [1] of 990 nM. Further, the concentration giving a half-maximal response (EC50) in experiment [2] was 38 nM.

`O=C(/C=C/c1ccc([N+](=O)[O-])cc1)Nc1cc(-c2ccccc2)nn1-c1ccccc1` returned a Ki in experiment [1] of 1810 nM. The concentration for a half-maximal effect (EC50) in experiment [2] turned out to be 560 nM.

Take `N#Cc1cccc(-n2nc(-c3ccccc3)cc2NC(=O)c2ccccc2)c1`: the inhibition constant Ki in experiment [1] is over 10000 nM. In experiment [2], the EC50 worked out at 117 nM.

In experiment [1], `O=C(Nc1cc(-c2ccccc2)nn1-c1ccccc1Br)c1cccc([N+](=O)[O-])c1` yielded an inhibition constant (Ki) of 230 nM. For the same compound, the concentration giving a half-maximal response (EC50) in experiment [2] turned out to be 68 nM.

As for `COc1ccc(C(=O)Nc2cc(-c3ccccc3)nn2-c2ccccc2)cc1`, in experiment [1], the affinity corresponds to a Ki of 420 nM. In experiment [2], the EC50 was found to be 54 nM.

In experiment [1], `COc1cccc(-c2cc(NC(=O)c3ccccc3)n(-c3ccccc3)n2)c1` returned an inhibitory constant (Ki) of 3200 nM. Moreover, the EC50 in experiment [2] came out at 600 nM.
